# Measured values pooled from the literature.
# Compare with care: the assays were run in different laboratories.
# Target: Cannabinoid receptor 2 (CNR2, Homo sapiens, UniProt P34972)
SMILES,test,setting,quantity,result
NC(=O)[C@@H]1CC(F)(F)CN1C(=O)c1ccc(N2CC(F)(F)C2)c(OCC2CC2)n1,"cAMP, agonist",,EC50,3 nM
COc1ccc(-c2cnc3c(c2)cc(C(=O)NC2CCC(C)CC2)c(=O)n3CCN2CCOCC2)cc1 (stereo not drawn),"ligand displacement, radioligand",,IC50,5.56 nM
C[C@H]1CC[C@H]2[C@H](C1)c1c(O)cc(-c3csc4ccccc34)cc1OC2(C)C,"GTPγS binding, agonist, radiometric",cell membranes,EC50,16000 nM
Cc1nc([C@@](C)(CC2CC2)NC(=O)c2cc(OCC(F)(F)F)c(C3CC3)cn2)no1,"cAMP, agonist",,EC50,8 nM
CC1(C)C(C(=O)c2cn(CCCCCF)c3ccccc23)C1(C)C,"GTPγS binding, agonist, radiometric",cell membranes,EC50,145 nM
CCOC(=O)[C@](CC)(CCC[S+]([O-])CCOCCOCCNC(=O)OC(C)(C)C)NC(=O)c1ccc(C2CC2)c(Cc2ccc(F)cc2)n1 (stereo partly drawn),"cAMP, agonist",,EC50,7.9 nM
CCCCCn1cc(C(=O)C2C(C)(C)C2(C)C)c2ccccc21,"GTPγS binding, agonist, radiometric",cell membranes,EC50,334 nM
CC1CCC(NC(=O)c2cc3cc(Br)cnc3n(CCN3CCOCC3)c2=O)CC1 (stereo not drawn),"ligand displacement, radioligand",,IC50,4.95 nM
CCOC(=O)C(CC)(CCCSCCOCCOCCOCCNC(=O)OC(C)(C)C)NC(=O)c1ccc(C2CC2)c(Cc2ccc(F)cc2)n1 (stereo not drawn),"cAMP, agonist",,EC50,10 nM
